Tested on: MS2 coat protein
Assay: apparent Kd, MS2 coat protein; higher = weaker binding; RNA-MaP array; FMN 200 µM where present
Procedure, shortened: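 The apparent Kd is reported as the median of filtered per-cluster binding-curve fits. To get these curves, designs transcribed by stalled E. coli RNA polymerase on Illumina sequencing-chip clusters were titrated with SNAP-549-labelled MS2 coat protein from 0.7 or 1.5 nM, doubling to 3 µM. Titrations were run without and then with constant ligand in 100 mM Tris-HCl pH 7.5, 80 mM KCl, 4 mM MgCl2, BSA, DTT, yeast tRNA and Tween-20, and green signal was normalised to red-channel RNA signal and control-cluster median Fmax.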

[1] = designed as: OFF switch for flavin mononucleotide, no ligand
[2] = ligand present: flavin mononucleotide, designed as: OFF switch for flavin mononucleotide
[3] = designed as: ON switch for flavin mononucleotide, no ligand
[4] = ligand present: flavin mononucleotide, designed as: ON switch for flavin mononucleotide

## CCUCGACAUGAGGAUCACCCAUGUUAGGAUAUGGGAGCGGGAAUUUGAGUAUUCGUACCCAGAAGGAACAGUUA
[1]
  apparent Kd: 42.6 nM
[2]
  apparent Kd: 96 nM

## CCUCUACAUGAGGAUCACCCAUGUGAGGAUAUCUCGGAGCAACCACUUAAGGCGCUCCAGAGAAGGCACGUGUA
[1]
  apparent Kd: 20.6 nM
[2]
  apparent Kd: 28.9 nM

## CCUCUACAUGAGGAUCACCCAUGUGAGGAUAUGCGAGGCGCACUCGAUGAGCGCGCCGGUAGAAGGCAUGUGGU
[1]
  apparent Kd: 24 nM
[2]
  apparent Kd: 55 nM

## CCUGUAAUCCUAUAGGCUUGUUACAUGAGGAUCACCCAUGUCAAGGAUAUAACGUUAAGCUCAUGUUAGAAGGUGACAUGUGGU
[1]
  apparent Kd: 164 nM
[2]
  apparent Kd: 58.6 nM

## CCUUAGUCAGGAUAUACAUGAGGAUCACCCAUGUAAAAUUUUAAUUUAAUUUUAAGGUGUAGAAGGGACCACCC
[1]
  apparent Kd: 26.3 nM
[2]
  apparent Kd: 22.6 nM

## CCUUCACAUGAGGAUCACCCAUGUCCUAGUCCGUCAGGAUAUAGCCCGCAUCCGCUGUGGCUAGAAGGGACUGCUG
[3]
  apparent Kd: 141 nM
[4]
  apparent Kd: 235 nM

## CCUUUAUUUUCAGGAUAUCCGUUUAGGUAGAUAACAUGAGGAUCACCCAUGUCCAUGUUGUAAGUGGAGAAGGGAAAGAGUGGG
[3]
  apparent Kd: 182 nM
[4]
  apparent Kd: 120 nM

## CCUUUGAAGAUCCUAAAUUUCGACAUGAGGAUCACCCAUGUGCAGGAUAUCGUGCCAGUGAUGUGCGAGAAGGGCAGUCUCUGC
[1]
  apparent Kd: 64.6 nM
[2]
  apparent Kd: 73.9 nM

## CCUUUGUCAGGAUAUCAGAACACGCCCGUAGGGAGUGCAAAUGAGAAGGGACAUGAGGAUCACCCAUGUACAGA
[1]
  apparent Kd: 33.2 nM
[2]
  apparent Kd: 114 nM

## CGAAACUACGAGAAGGACAUGUGGUCCUUCAGUUACAUGAGGAUCACCCAUGUAGGAUAUCGUAGUUUCAGGAUCGUGAGAUCC
[1]
  apparent Kd: 58.6 nM
[2]
  apparent Kd: 16.6 nM

## CGACACAUGAGGGUCUCCCAUGACAUGAGGAUCACCCAUGUGCAGGAUAUACGUGUGAUGGUAUAGUAGAAGGGCACUCUAUGU
[1]
  apparent Kd: 41.6 nM
[2]
  apparent Kd: 58 nM

## CGACAUUUAGGAUAUACGGUUAUUGAGGUUUUUGUUAGUCGACAUGAGGAUCACCCAUGUAGAAGGAAAUGAGU
[1]
  apparent Kd: 34.6 nM
[2]
  apparent Kd: 49.4 nM

## CGACGUUGAGAGAAGGAGUAAAAUACAUGAGGAUCACCCAUGUCAGGUGCUAGGAUAUCUUCGCGUGGCAGGGUCGGCCCGUGU
[3]
  apparent Kd: 66 nM
[4]
  apparent Kd: 14.3 nM

## CGACUGUGAGGAUAUGGUGAGUAGUGCCUGAGCGCUGCUCACCAGAAGGCACAUGAGGAUCACCCAUGUAUAGC
[1]
  apparent Kd: 41.7 nM
[2]
  apparent Kd: 165 nM

## CGAGCUCGUGUGAGGAUAUACCUAUGGAUACAUAGGUAGAAGGCACAUGAGGAUCACCCAUGUCCUAGAGCUCG
[1]
  apparent Kd: 92 nM
[2]
  apparent Kd: 679 nM

## CGAGUUUUUGAGAAGGCAUAUUAUAAUAGUGUCCAUGUUUACAUGAGGAUCACCCAUGUUUAGUAUGAGGAUAUCAGUAUGUCG
[1]
  apparent Kd: 8.01 nM
[2]
  apparent Kd: 11.1 nM

## CGAUAACAUAGUUAUCCGUAGCGAACAUGAGGAUCACCCAUGUAGGAUAUGUUACUAAACUAGUAACAGAAGGACAUGAGUAUU
[1]
  apparent Kd: 154 nM
[2]
  apparent Kd: 407 nM

## CGAUAAUAUAGUUAUCCGUAGCGAACAUGAGGAUCACCCAUGUAGGAUAUGUUACUAAACUAGUAACAGAAGGACAUGAGUCUU
[1]
  apparent Kd: 28.5 nM
[2]
  apparent Kd: 178 nM

## CGAUAUAUGAAGGGCGAAAGCCCACAUGAGGAUCACCCAUGUAGAAGGCGAGCCGCAACGCGGCUCGAGGAUAUAUAGUAUACA
[1]
  apparent Kd: 7.24 nM
[2]
  apparent Kd: 8.52 nM

## CGAUAUGAUGCAGGAUAUCUAUCUUGAAUGAGGAGAGAAGGGCAAACCGAGACAUAAGCCUUAUUACAUGAGGAUCACCCAUGU
[1]
  apparent Kd: 10.4 nM
[2]
  apparent Kd: 9.38 nM

## CGAUAUUAUGCAGGAUAUCUCCCUUGAAUGCGGAGAGAAGGGCAUAGGGAGACAUACGCCUUAUUACAUGAGGAUCACCCAUGU
[1]
  apparent Kd: 9.4 nM
[2]
  apparent Kd: 8.29 nM

## CGAUGAGGUGUGAGGAUAUCGUGUUCGAAAGAACGUGAGAAGGCACAUGAGGAUCACCCAUGUGAACCUUGUCG
[1]
  apparent Kd: 16.9 nM
[2]
  apparent Kd: 18.8 nM

## CGAUGUUAUGCAGGAUAUCUCUCUUGAUUGAGGAGAGAAGGGCAUAGGGAGACAUACGCCUUAUUACAUGAGGAUCACCCAUGU
[1]
  apparent Kd: 9.47 nM
[2]
  apparent Kd: 7.85 nM

## CGAUUGGGAGGAUAUGCGUGGAUAGUUUUAUAUAGUAUGUUACAUGAGGAUCACCCAUGUAGAAGGUUCGGUUG
[1]
  apparent Kd: 56.9 nM
[2]
  apparent Kd: 58.3 nM

## CGCAACAUGAGGAUCACCCAUGUUCGCGGGCAAUUUUAGUGCAGAAGGGACAACGAAACGUAGGGUCAGGAUAUGCAUGUGCGC
[3]
  apparent Kd: 5.26 nM
[4]
  apparent Kd: 5.17 nM

## CGCAAGUAUACAUGAGGAUCACCCAUGUCAGAAAGGGUAAUCAGAAGGUACUAUUAGAGAUAGAGUAAGGAUAUGAAAUUUGCG
[3]
  apparent Kd: 718 nM
[4]
  apparent Kd: 138 nM

## CGCAAGUCAGGAUAUUCGACUGGUAAAUCUGUGGAUCAGUAGGAGAAGGGACAUGAGGAUCACCCAUGUUUGUU
[1]
  apparent Kd: 28.6 nM
[2]
  apparent Kd: 31.9 nM

Reference: the EternaBench riboswitch data
